From ChEMBL document CHEMBL1131143, “Predictive models for GABAA/benzodiazepine receptor subtypes: studies of quantitative structure-activity relationships for imidazobenzodiazepines at five recombinant GABAA/benzodiazepine receptor subtypes [alphaxbeta3gamma2 (x = 1-3, 5, and 6)] via comparative molecular field analysis” (J Med Chem, 1998)

How the values were obtained:
Format in all cases: protein-complex assay
[1] = molecular target: T1, GABA-A receptor; alpha-3/beta-3/gamma-2 (Homo sapiens, UniProt P18507+P28472+P34903); assay: Binding affinity against alpha-3-beta-3-gamma-2 GABAA/BzR receptor subtype.
T1 sequence (P18507 whole entry): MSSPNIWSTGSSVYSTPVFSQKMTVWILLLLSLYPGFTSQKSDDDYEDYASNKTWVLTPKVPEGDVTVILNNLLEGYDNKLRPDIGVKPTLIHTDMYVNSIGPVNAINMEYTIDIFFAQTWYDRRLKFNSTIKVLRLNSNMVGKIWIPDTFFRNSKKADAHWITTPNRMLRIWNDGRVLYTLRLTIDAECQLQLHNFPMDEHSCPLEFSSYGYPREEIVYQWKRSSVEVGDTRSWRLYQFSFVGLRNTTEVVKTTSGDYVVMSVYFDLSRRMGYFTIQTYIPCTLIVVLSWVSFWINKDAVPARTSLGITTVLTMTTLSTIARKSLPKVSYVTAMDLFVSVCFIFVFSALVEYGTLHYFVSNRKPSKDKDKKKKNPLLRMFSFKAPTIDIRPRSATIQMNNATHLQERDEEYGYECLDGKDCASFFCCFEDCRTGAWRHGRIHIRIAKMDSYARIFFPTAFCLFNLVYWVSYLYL
T1 sequence (P28472 whole entry): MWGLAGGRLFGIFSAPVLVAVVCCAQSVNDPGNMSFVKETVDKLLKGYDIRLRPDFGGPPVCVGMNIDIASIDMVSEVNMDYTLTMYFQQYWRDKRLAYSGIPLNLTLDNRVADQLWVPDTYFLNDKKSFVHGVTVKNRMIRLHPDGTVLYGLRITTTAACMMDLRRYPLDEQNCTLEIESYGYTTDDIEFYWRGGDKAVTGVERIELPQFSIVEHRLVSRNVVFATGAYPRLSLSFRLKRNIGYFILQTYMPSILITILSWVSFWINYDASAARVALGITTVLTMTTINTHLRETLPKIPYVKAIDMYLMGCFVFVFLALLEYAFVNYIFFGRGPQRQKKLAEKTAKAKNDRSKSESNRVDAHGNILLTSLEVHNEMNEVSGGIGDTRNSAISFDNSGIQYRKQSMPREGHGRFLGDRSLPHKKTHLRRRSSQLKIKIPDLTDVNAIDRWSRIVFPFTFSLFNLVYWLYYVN
T1 sequence (P34903 whole entry): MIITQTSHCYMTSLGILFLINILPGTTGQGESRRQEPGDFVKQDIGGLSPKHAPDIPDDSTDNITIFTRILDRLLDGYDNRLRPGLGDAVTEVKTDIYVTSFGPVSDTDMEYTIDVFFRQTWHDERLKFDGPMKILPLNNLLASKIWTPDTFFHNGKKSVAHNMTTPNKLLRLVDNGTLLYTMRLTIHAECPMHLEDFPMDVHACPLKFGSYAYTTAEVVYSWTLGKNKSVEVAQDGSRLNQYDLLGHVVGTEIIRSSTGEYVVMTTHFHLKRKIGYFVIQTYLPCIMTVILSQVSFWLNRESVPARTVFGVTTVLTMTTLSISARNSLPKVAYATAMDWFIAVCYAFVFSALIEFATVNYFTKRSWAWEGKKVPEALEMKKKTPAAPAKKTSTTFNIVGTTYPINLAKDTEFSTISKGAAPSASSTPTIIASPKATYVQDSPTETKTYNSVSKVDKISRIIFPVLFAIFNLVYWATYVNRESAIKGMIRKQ

[2] = molecular target: T2, GABA-A receptor; alpha-1/beta-3/gamma-2 (Homo sapiens, UniProt P14867+P18507+P28472); assay: Binding affinity against alpha-1-beta-3-gamma-2 GABAA/BzR receptor subtype.
T2 sequence (P14867 whole entry): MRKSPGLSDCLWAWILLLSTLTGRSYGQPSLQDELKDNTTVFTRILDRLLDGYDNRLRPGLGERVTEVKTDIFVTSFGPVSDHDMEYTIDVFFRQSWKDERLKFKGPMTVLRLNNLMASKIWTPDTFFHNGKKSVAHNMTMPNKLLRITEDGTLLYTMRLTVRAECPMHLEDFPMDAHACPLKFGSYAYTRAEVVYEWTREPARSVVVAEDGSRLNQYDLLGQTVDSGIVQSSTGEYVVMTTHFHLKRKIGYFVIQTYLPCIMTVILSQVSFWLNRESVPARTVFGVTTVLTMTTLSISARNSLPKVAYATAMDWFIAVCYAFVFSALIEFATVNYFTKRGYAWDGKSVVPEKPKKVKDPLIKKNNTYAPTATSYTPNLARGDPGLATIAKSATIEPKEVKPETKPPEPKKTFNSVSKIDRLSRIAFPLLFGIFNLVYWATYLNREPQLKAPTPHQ
T2 sequence (P18507 whole entry): T1 sequence (P18507 whole entry)
T2 sequence (P28472 whole entry): T1 sequence (P28472 whole entry)

[3] = molecular target: GABA-A receptor; alpha-1/beta-3/gamma-2 (Homo sapiens) (UniProt P14867+P18507+P28472); assay: It is the ratio of Ki value for alpha-1-beta-3-gamma-2 to that of alpha-5-beta-3-gamma-2
[4] = molecular target: T3, GABA-A receptor; alpha-2/beta-3/gamma-2 (Homo sapiens, UniProt P18507+P28472+P47869); assay: Binding affinity tested against alpha-2-beta-3-gamma-2 GABAA/BzR receptor subtype.
T3 sequence (P18507 whole entry): T1 sequence (P18507 whole entry)
T3 sequence (P28472 whole entry): T1 sequence (P28472 whole entry)
T3 sequence (P47869 whole entry): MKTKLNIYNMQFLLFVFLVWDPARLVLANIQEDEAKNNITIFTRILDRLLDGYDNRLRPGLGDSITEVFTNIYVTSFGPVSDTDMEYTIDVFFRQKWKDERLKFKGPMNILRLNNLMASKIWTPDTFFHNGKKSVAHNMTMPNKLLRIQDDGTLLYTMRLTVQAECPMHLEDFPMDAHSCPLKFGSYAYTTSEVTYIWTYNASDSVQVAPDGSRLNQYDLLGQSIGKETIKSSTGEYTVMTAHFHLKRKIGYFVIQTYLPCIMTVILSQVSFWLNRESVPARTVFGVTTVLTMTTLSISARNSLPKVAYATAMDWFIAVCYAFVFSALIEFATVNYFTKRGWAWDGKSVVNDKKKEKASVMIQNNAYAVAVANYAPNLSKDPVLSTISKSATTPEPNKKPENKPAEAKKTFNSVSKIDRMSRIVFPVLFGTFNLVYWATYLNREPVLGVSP

[5] = molecular target: GABA-A receptor; alpha-6/beta-3/gamma-2 (Homo sapiens, UniProt P18507+P28472+Q16445); assay: Binding affinity against Gamma-aminobutyric acid A receptor alpha-6-beta-3-gamma-2
Method in brief: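 Cells scraped into PBS, spun at 3000g, resuspended in 10 mM KH₂PO₄/100 mM KCl pH 7.4. Nonspecific binding with 10⁻⁵ M diazepam; 1 h to equilibrium at 4 °C; filtration, ice-cold buffer wash, scintillation counting.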

[6] = molecular target: T4, GABA-A receptor; alpha-5/beta-3/gamma-2 (Homo sapiens, UniProt P18507+P28472+P31644); assay: Binding affinity for Gamma-aminobutyric acid A receptor alpha-5-beta-3-gamma-2
T4 sequence (P18507 whole entry): T1 sequence (P18507 whole entry)
T4 sequence (P28472 whole entry): T1 sequence (P28472 whole entry)
T4 sequence (P31644 whole entry): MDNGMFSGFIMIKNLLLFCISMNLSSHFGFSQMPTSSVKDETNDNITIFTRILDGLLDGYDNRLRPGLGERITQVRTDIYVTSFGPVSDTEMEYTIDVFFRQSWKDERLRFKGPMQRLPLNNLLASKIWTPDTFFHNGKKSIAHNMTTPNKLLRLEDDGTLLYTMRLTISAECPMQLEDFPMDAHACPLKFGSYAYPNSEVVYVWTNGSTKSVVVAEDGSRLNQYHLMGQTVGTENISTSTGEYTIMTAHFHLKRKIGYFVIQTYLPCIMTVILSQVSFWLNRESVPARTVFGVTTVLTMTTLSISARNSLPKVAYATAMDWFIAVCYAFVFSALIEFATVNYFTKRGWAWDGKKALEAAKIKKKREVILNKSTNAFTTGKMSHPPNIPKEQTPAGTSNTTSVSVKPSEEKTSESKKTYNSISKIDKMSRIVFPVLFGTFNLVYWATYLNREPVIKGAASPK

GABA-A receptor; alpha-6/beta-3/gamma-2, sequence (Q16445 whole entry, one chain of several): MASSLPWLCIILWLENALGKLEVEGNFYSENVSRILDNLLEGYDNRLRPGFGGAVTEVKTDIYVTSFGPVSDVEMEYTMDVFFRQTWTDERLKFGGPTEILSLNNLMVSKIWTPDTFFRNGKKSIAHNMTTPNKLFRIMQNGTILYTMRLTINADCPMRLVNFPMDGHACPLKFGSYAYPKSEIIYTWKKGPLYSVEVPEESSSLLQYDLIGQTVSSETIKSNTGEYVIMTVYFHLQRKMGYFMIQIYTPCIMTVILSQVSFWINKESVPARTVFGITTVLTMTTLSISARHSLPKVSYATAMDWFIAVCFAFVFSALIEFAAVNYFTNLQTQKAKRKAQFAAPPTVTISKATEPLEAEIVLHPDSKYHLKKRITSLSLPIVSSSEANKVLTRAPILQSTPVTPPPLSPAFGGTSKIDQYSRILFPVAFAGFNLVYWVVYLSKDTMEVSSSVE

Compound	Ki [1] [nM]	Ki [2] [nM]	Ratio [3]	Ki [4] [nM]	Ki [5] [nM]	Ki [6] [nM]
CC(=O)c1ncn2c1CN(C)C(=O)c1cc(Cl)ccc1-2	22100	17500	6.7	33800	29500	2610
CN1Cc2c(CCl)ncn2-c2ccc(Cl)cc2C1=O	> 300	> 300	> 10.5	> 300	> 300	28.5
C#Cc1ccc2c(c1)C(=O)N1CCC[C@@H]1c1c(C(=O)OCC)ncn1-2	102	283	39	318	61	7.2
CCCCC(=O)c1ncn2c1CN(C)C(=O)c1cc(Cl)ccc1-2	2740	1580	9.6	2860	2930	166
CN1Cc2c(C(=O)OCC3CC3)ncn2-c2ccc(Cl)cc2C1=O	42.5	16.4	1.7	48.2	168	9.8
CN1Cc2c(C(=O)OC(C)(C)C)ncn2-c2ccc(N=C=S)cc2C1=O	50	17.1	6.8	33.7	30.7	2.5
CN1Cc2c(C(=O)OC(C)(C)C)ncn2-c2ccc([N+](=O)[O-])cc2C1=O	30.2	12.8	3.7	49.8	22.5	3.5
CN1Cc2c(C(=O)OC(C)(C)C)ncn2-c2ccc(C#CC[Si](C)(C)C)cc2C1=O	337	275	12	387	301	23
C#Cc1ccc2c(c1)C(=O)N1CCC[C@H]1c1c(-c3nc(CC)no3)ncn1-2	85	86	36	40	150	2.4
CCCCCc1ncn2c1CN(C)C(=O)c1cc(Cl)ccc1-2	2910	2050	5.6	2900	960	369
C#Cc1ccc2c(c1)C(=O)N1CC[C@H]1c1c(-c3nc(CC)no3)ncn1-2	184	220	17	150	361	12.7
CCOCc1ncn2c1CN(C)C(=O)c1cc(Cl)ccc1-2	> 300	> 300	> 3.6	> 300	> 300	82.7
CCOC(=O)c1ncn2c1[C@@H]1CCN1C(=O)c1cc(C#C[Si](C)(C)C)ccc1-2	48	83	32	60	180	2.6
CCOC(=O)c1ncn2c1[C@@H]1CCCN1C(=O)c1cc(C#C[Si](C)(C)C)ccc1-2	79	200	50	124	340	4
COCc1ncn2c1CN(C)C(=O)c1cc(Cl)ccc1-2	> 300	> 300	> 7.7	> 300	> 300	38.8
CCOC(=O)c1ncn2c1[C@@H]1CCCN1C(=O)c1cc(Br)ccc1-2	15	49	49	29	46	1
CCc1ccc2c(c1)C(=O)N(C)Cc1c(C(=O)OC(C)(C)C)ncn1-2	25.3	14.8	8.6	56	22.9	1.72
CCOC(=O)c1ncn2c1CN(C)C(=O)c1cc(C#N)ccc1-2	19	10	1.67	45	> 1000	6
CN1Cc2c(C(=O)OC(C)(C)C)ncn2-c2ccc(Cl)cc2C1=O	29.1	17.3	26.6	21.6	4	0.65
C#Cc1ccc2c(c1)C(=O)N(C)Cc1c(C(=O)OC(C)(C)C)ncn1-2	18.7	26.9	67.3	26.3	5.1	0.4
CCOC(=O)c1ncn2c1[C@@H]1CCN1C(=O)c1cc(Br)ccc1-2	6.7	17	56	13	31	0.3
CN1Cc2c(C(=O)OC(C)(C)C)ncn2-c2ccc(I)cc2C1=O	10.9	9.7	25.5	11.2	4.6	0.38
CCc1ncn2c1CN(C)C(=O)c1cc(Cl)ccc1-2	1130	408	2.2	1530	3650	182
C#Cc1ccc2c(c1)C(=O)N1CC[C@H]1c1c(C(=O)OCC)ncn1-2	10	21	57	12	42	0.37
